Measured values: ChEMBL document CHEMBL5365542, “Difluoromethyl-1,3,4-oxadiazoles Are Selective, Mechanism-Based, and Essentially Irreversible Inhibitors of Histone Deacetylase 6” (J Med Chem, 2023)
Positions count from the first letter of the chain named. The source made the active and inactive calls. No cut-off for these calls is given here.

Key:
[1] = target: Histone deacetylase 2 (Homo sapiens) (UniProt Q92769); experiment: Inhibition of C-terminal 6His-tagged human recombinant HDAC2 (1 to 488 residues) expressed in Sf9 insect cells using Z-Lys(Ac)-AMC as fluorogenic substrate at 10 uM preincubated for 60 mins followed by substrate addition and measured after 90 mins by microplate reader analysis relative to control; settings: time 150.0 min
Summary of the method: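 Human recombinant enzyme was preincubated with 3-fold inhibitor dilutions for 60 min at 25 °C in Tris-HCl pH 8.0 buffer with BSA. ZMAL (75 μM solution) was then added, and the mix was incubated 90 min at 37 °C (max 1% DMSO). Trypsin was added for 30 min at 37 °C, and fluorescence was read at ex 355/em 460. Tested at least twice in duplicate.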

[2] = target: T1, Histone deacetylase 6 (Danio rerio) (UniProt F8W4B7); experiment: Irreversible inhibition of Danio rerio HDAC6 catalytic domain 2 assessed as enzyme catalysed ring opening by measuring 2-(Benzylamino)pyrimidine-5-carbohydrazide level at 100 uM incubated overnight by LC-MS analysis
T1 sequence (whole entry): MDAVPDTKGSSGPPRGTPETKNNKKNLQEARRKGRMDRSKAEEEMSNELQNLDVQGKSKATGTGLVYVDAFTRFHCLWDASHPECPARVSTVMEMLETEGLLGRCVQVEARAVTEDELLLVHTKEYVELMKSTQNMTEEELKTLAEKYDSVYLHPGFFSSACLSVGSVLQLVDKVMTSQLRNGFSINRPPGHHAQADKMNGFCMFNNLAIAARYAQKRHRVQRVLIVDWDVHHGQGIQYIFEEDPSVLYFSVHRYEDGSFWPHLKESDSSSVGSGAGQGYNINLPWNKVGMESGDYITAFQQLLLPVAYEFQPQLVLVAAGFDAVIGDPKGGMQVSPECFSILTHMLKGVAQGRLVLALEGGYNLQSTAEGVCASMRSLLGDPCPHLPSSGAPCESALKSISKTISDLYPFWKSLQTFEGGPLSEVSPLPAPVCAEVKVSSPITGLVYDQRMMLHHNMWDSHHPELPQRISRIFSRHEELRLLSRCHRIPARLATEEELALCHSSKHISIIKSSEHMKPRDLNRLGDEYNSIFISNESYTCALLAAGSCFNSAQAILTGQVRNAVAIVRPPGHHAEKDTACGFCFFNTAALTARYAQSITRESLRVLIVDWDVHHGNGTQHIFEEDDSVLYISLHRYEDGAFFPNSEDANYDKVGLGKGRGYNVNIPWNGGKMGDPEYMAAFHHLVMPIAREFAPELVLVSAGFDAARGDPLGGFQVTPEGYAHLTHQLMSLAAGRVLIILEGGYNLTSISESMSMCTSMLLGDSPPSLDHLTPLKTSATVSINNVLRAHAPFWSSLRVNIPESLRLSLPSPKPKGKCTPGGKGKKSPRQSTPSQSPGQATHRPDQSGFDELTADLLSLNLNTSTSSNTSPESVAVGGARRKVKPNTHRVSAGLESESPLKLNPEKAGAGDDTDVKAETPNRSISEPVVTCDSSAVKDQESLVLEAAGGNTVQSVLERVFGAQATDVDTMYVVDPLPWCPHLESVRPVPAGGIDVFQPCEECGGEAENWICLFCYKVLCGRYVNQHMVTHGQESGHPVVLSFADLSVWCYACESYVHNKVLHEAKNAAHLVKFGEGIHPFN
Summary of the method: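 Danio rerio HDAC6 catalytic domain 2 (zCD2), 50 μM, in 50 mM HEPES pH 7.5, 100 mM KCl, 1 mM TCEP, 5% glycerol, incubated overnight with 100 μM inhibitor (100 μL). Enzyme-free inhibitor controls run in parallel. Protein precipitated with methanol and filtered. Filtrate analysed by C18 reverse-phase UPLC-MS with a 2-min H2O/MeCN gradient.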

[3] = tested on: T2, Histone deacetylase 6 (Danio rerio), F8W4B7 [H573A]; experiment: Irreversible inhibition of Danio rerio HDAC6 H573A mutant catalytic domain 2 assessed as enzyme catalysed ring opening by measuring reduction in 2-(Benzylamino)-N'-(2,2-difluoroacetyl)pyrimidine-5-carbohydrazide formation at 100 uM incubated overnight by LC-MS analysis
T2 sequence (whole entry): T1 sequence (whole entry) with H573A
Summary of the method: (§1)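 Zebrafish HDAC6 CD2 mutants were made by site-directed mutagenesis and expressed in BL21(DE3). Enzyme at 50 μM was incubated overnight with 100 μM inhibitor in 50 mM HEPES pH 7.5, 100 mM KCl, 1 mM TCEP, 5% glycerol; an enzyme-free control was included. Protein was methanol-precipitated and filtered, and products were analysed by C18 UPLC-MS with a 2-min gradient.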

[4] = tested on: T2, Histone deacetylase 6 (Danio rerio), F8W4B7 [H573A]; experiment: Irreversible inhibition of Danio rerio HDAC6 H573A mutant catalytic domain 2 assessed as enzyme catalysed ring opening by measuring reduction in 2-(benzylamino)-N'-(2,2,2-trifluoroacetyl)pyrimidine-5-carbohydrazide formation at 100 uM incubated overnight by LC-MS analysis; summary of the method: as §1

Sequence of Histone deacetylase 2 (Homo sapiens) (Q92769 whole entry, the tested form may be a part): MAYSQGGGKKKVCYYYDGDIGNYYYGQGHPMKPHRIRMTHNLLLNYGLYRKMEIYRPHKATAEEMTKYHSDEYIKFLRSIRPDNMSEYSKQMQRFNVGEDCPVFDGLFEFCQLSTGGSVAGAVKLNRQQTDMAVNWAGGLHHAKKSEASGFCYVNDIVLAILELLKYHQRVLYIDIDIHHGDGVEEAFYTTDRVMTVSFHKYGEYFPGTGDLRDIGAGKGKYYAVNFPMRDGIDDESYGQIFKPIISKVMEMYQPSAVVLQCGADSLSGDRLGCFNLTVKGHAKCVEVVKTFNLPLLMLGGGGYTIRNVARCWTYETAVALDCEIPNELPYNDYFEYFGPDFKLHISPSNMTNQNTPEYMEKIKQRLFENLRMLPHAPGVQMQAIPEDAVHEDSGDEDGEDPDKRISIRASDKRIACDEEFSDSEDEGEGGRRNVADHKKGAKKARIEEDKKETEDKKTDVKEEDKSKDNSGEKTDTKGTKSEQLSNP

SMILES | inhibition [1] | Activity [2] | inhibition [3] | inhibition [4]
FC(F)(F)c1nnc(-c2cnc(NCc3ccccc3)nc2)o1 | < 15% | 18 µM | Active | Active
FC(F)c1nnc(-c2cnc(NCc3ccccc3)nc2)o1 | < 15% | 9 µM | Active | Active
